ChEMBL document CHEMBL4038304, “Chiral Indolylarylsulfone Non-Nucleoside Reverse Transcriptase Inhibitors as New Potent and Broad Spectrum Anti-HIV-1 Agents” (J Med Chem, 2017)

Experiments:
[1] = test system: Human immunodeficiency virus 1; assay: Antiviral activity against HIV1 harboring reverse transcriptase Y181C mutant infected in human […] cells assessed as protection against virus-induced cytopathic effect measured on day 5 post infection by MTT assay; format: functional, cell-based; conditions: Human immunodeficiency virus 1, 120 h
[2] = test system: Human immunodeficiency virus 1; assay: Antiviral activity against HIV1 NL4-3 infected in human […] cells assessed as protection against virus-induced cytopathic effect measured on day 5 post infection by MTT assay; format: functional, cell-based; conditions: Human immunodeficiency virus 1, NL4-3, 120 h
Procedure, shortened: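 Values are means of two to three independent experiments, each run in triplicate. The lowest detectable concentration is reported where activity fell below the assay limit.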

[3] = test system: Human immunodeficiency virus 1; assay: Antiviral activity against HIV1 harboring reverse transcriptase K103N /[…] double mutant infected in human […] cells assessed as protection against virus-induced cytopathic effect measured on day 5 post infection by MTT assay; format: functional, cell-based; conditions: Human immunodeficiency virus 1, 120 h
[4] = test system: Human immunodeficiency virus 1; assay: Antiviral activity against HIV1 harboring reverse transcriptase Y188L mutant infected in human […] cells assessed as protection against virus-induced cytopathic effect measured on day 5 post infection by MTT assay; format: functional, cell-based; conditions: Human immunodeficiency virus 1, 120 h
[5] = test system: Human immunodeficiency virus 1; assay: Antiviral activity against HIV1 harboring reverse transcriptase K103N mutant infected in human […] cells assessed as protection against virus-induced cytopathic effect measured on day 5 post infection by MTT assay; format: functional, cell-based; conditions: Human immunodeficiency virus 1, 120 h
[6] = Cytotoxicity against human MT4 cells assessed as cell viability by MTT assay; format: cell-based
Procedure, shortened: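 Uninfected MT-4 cells scored for viability by MTT. […] Values are means of two to three independent experiments, each run in triplicate.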

[7] = test system: Human immunodeficiency virus 1; assay: Ratio of EC50 for HIV-1 harboring reverse transcriptase Y181C mutant infected in human MT4 cells to EC50 for HIV1 NL4-3 infected in human MT4 cells; format: functional
Procedure, shortened: (§1)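 Fold change calculated as EC50 against the stated resistant mutant HIV-1 strain divided by EC50 against wild-type NL4-3. Both EC50s come from MTT read-out of virus-induced death in MT-4 cells, mean of two to three independent experiments each in triplicate.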

[8] = test system: Human immunodeficiency virus 1; assay: Ratio of EC50 for HIV-1 harboring reverse transcriptase K103N/[…] double mutant infected in human MT4 cells to EC50 for HIV1 NL4-3 infected in human MT4 cells; format: functional; procedure, shortened: as §1
[9] = Selectivity index, ratio of CC50 for human MT4 cells to EC50 for HIV1 NL4-3 infected in human MT4 cells; format: toxicity, cell-based; conditions: read-out: Ratio CC50/EC50
Procedure, shortened: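 SI computed as CC50/EC50, using the MTT-based CC50 in uninfected MT-4 cells and the MTT-based EC50 against HIV-1 NL4-3-induced cell death in MT-4 cells. Experiments were run in triplicate, two to three times.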

[10] = test system: Human immunodeficiency virus 1; assay: Ratio of EC50 for HIV-1 harboring reverse transcriptase K103N mutant infected in human MT4 cells to EC50 for HIV1 NL4-3 infected in human MT4 cells; format: functional; procedure, shortened: as §1
[11] = test system: Human immunodeficiency virus 1; assay: Ratio of EC50 for HIV-1 harboring reverse transcriptase Y188L mutant infected in human MT4 cells to EC50 for HIV1 NL4-3 infected in human MT4 cells; format: functional; procedure, shortened: as §1

Compound	EC50 [1]	EC50 [2]	EC50 [3]	EC50 [4]	EC50 [5]	CC50 [6]	Ratio EC50 [7]	Ratio EC50 [8]	selectivity ratio [9]	Ratio EC50 [10]	Ratio EC50 [11]
Cc1cc(C)cc(S(=O)(=O)c2c(C(=O)NCC(=O)N[C@@H](C)c3ccncc3)[nH]c3ccc(Cl)cc23)c1	2.5 nM	0.7 nM	4.63 µM	3050 nM	438 nM						
Cc1cc(C)cc(S(=O)(=O)c2c(C(=O)NC(C)C(=O)NCc3ccccc3F)[nH]c3ccc(Cl)cc23)c1 (racemic)	93 nM	0.6 nM	> 23.3 µM	4240 nM	26 nM	23.3 µM	155	>38775	23300	43	7067
Cc1cc(C)cc(S(=O)(=O)c2c(C(=O)NCC(=O)NC(C)c3ccncc3)[nH]c3ccc(Cl)cc23)c1 (racemic)	0.6 nM	0.6 nM	13.3 µM	610 nM	38 nM	47 µM	1	22227	> 78400	64	1017
COc1cccc(F)c1CNC(=O)c1[nH]c2ccc(Cl)cc2c1S(=O)(=O)c1cc(C)cc(C)c1	399 nM	0.6 nM	27.7 µM		0.6 nM	> 49.9 µM	665	46243	> 83200	1	
Cc1cc(C)cc(S(=O)(=O)c2c(C(=O)Nc3cc(C#N)ccn3)[nH]c3ccc(Cl)cc23)c1	2.2 nM	0.6 nM	> 53.8 µM		0.6 nM	> 53.8 µM	3.7	>89622	> 89600	1	
Cc1cc(C)cc(S(=O)(=O)c2c(C(=O)NC(C)C(=O)NC(C)c3ccccc3F)[nH]c3ccc(Cl)cc23)c1 (racemic)	108 nM	0.6 nM	6.47 µM	> 15200 nM	36 nM	15.2 µM	180	10790	> 25400	60	>25387
Cc1cc(C)cc(S(=O)(=O)c2c(C(=O)NCC(=O)NCCn3c(C)cnc3[N+](=O)[O-])[nH]c3ccc(Cl)cc23)c1	17 nM	0.2 nM	4.68 µM	2320 nM	279 nM	24.5 µM	85	23285	144000	1395	11605
Cc1cc(C)cc(S(=O)(=O)c2c(C(=O)NC(c3ccc(Cl)cc3)C3CC3)[nH]c3ccc(Cl)cc23)c1 (racemic)		133 nM				> 47.4 µM			> 359		
Cc1cc(C)cc(S(=O)(=O)c2c(C(=O)NCC(=O)NC(C)c3ccccc3)[nH]c3ccc(Cl)cc23)c1 (racemic)	76 nM	0.6 nM	> 29.4 µM	1620 nM	210 nM	29.4 µM	127	>48978	> 49000	350	2703
Cc1cc(C)cc(S(=O)(=O)c2c(C(=O)NCC(=O)NCc3ccncc3)[nH]c3ccc(Cl)cc23)c1	20 nM	0.2 nM	6.09 µM	1400 nM	190 nM	> 48.9 µM	100	30430	> 245000		
Cc1cc(C)cc(S(=O)(=O)c2c(C(=O)NC(C)c3ccco3)[nH]c3ccc(Cl)cc23)c1 (racemic)	22 nM	0.7 nM	12 µM	350 nM	109 nM	> 54.7 µM	31	17195	> 78200	155	500
Cc1cc(C)cc(S(=O)(=O)c2c(C(=O)NC(CF)c3ccccc3)[nH]c3ccc(Cl)cc23)c1 (racemic)	82 nM	0.7 nM	27.3 µM		0.7 nM	49.2 µM	117	39030	> 70300	1	
Cc1cc(C)cc(S(=O)(=O)c2c(C(=O)NC(C)c3cc(F)cc(F)c3)[nH]c3ccc(Cl)cc23)c1 (racemic)	716 nM	0.6 nM	> 49.7 µM		1.2 nM	> 49.7 µM	1198	>82843	> 82800	2	
Cc1cc(C)cc(S(=O)(=O)c2c(C(=O)NC(C)C(=O)NCc3ccco3)[nH]c3ccc(Cl)cc23)c1 (racemic)	27 nM	0.6 nM	4.51 µM	2430 nM	1.9 nM	24.2 µM	45	>7521	> 40400	3	4053
Cc1ccnc2c1NC(=O)c1cccnc1N2C1CC1 [NEVIRAPINE]	> 3760 nM	112 nM	> 3.76 µM	> 3760 nM	> 3760 nM	> 18.8 µM					
Cc1cc(C)cc(S(=O)(=O)c2c(C(=O)NCC(=O)N[C@H](C)c3ccncc3)[nH]c3ccc(Cl)cc23)c1	5.71 nM	0.7 nM	12.2 µM	3270 nM	152 nM						
Cc1cc(C)cc(S(=O)(=O)c2c(C(=O)NC(C)C(=O)NC(C)c3ccncc3)[nH]c3ccc(Cl)cc23)c1 (racemic)	167 nM	0.6 nM	> 36.5 µM	12900 nM	7.4 nM	21.9 µM	278	>60805	> 36500	12	21488
Cc1cc(C)cc(S(=O)(=O)c2c(C(=O)NC(C)C(=O)NC(C)c3ccccc3)[nH]c3ccc(Cl)cc23)c1 (racemic)	167 nM	0.6 nM	24.9 µM	3790 nM	1.9 nM	21.7 µM	283	42149	> 36900	3.2	6427
Cc1cc(C)cc(S(=O)(=O)c2c(C(=O)NCc3cccc(F)c3F)[nH]c3ccc(Cl)cc23)c1	2 nM	0.7 nM	> 51.1 µM		0.7 nM	> 51.1 µM	2.9	>73046	> 73000	1	
Cc1cc(C)cc(S(=O)(=O)c2c(C(=O)NC(C)C(=O)NCCc3cccs3)[nH]c3ccc(Cl)cc23)c1 (racemic)	129 nM	0.6 nM	> 9.8 µM	> 9800 nM	18 nM	9.5 µM	215	>16336	52800	30	>16336
Cc1cc(C)cc(S(=O)(=O)c2c(C(=O)NCc3n[nH]c4ccccc34)[nH]c3ccc(Cl)cc23)c1	0.6 nM	0.6 nM	0.548 µM	142 nM	0.6 nM	> 50.7 µM	1	913	> 84500	1	237
Cc1cc(C)cc(S(=O)(=O)c2c(C(=O)NCC(=O)NCc3ccccc3F)[nH]c3ccc(Cl)cc23)c1	1.3 nM	0.6 nM	> 47.3 µM	6160 nM	1330 nM	> 47.3 µM	1.9	>72248	> 78900	1894	10258
Cc1cn([C@H]2C[C@H](N=[N+]=[N-])[C@@H](CO)O2)c(=O)[nH]c1=O [ZIDOVUDINE]	6 nM	3.7 nM	0.016 µM	33 nM	16 nM	> 30.6 µM	1.6		> 8270	4.3	8.9
